Data published in ChEMBL document CHEMBL3085749, “Design, optimization, and biological evaluation of novel keto-benzimidazoles as potent and selective inhibitors of phosphodiesterase 10A (PDE10A)” (J Med Chem, 2013).

Experiments:
Assay type in all cases: ADME, organism-based
[1] = Volume of distribution at steady state in Sprague-Dawley rat at 2 mg/kg, iv by LC-MS/MS analysis; parameters: dose 2 mg/kg, route intravenous; settings: in vivo, read-out: Vdss
[2] = AUC in Sprague-Dawley rat at 10 mg/kg, po by LC-MS/MS analysis; parameters: dose 10 mg/kg, route oral; settings: plasma
Summary of the method: (§1)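 Fed male Sprague−Dawley rats. Vehicle for iv was 100% DMSO; for po and ip it was 1% Tween and 2% HPMC with methanesulfonic acid, pH 2.2. Reported parameters are Cl (L/h/kg), Vss (L/kg), AUC (μM·h), T1/2 (h) and %F.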

[3] = Oral bioavailability in Sprague-Dawley rat at 10 mg/kg by LC-MS/MS analysis; settings: in vivo; summary of the method: as §1
[4] = AUC in Sprague-Dawley rat at 2 mg/kg, iv by LC-MS/MS analysis; parameters: dose 2 mg/kg, route intravenous; settings: plasma
[5] = Oral bioavailability in Sprague-Dawley rat at 5 mg/kg by LC-MS/MS analysis; settings: in vivo
[6] = AUC in Sprague-Dawley rat at 5 mg/kg, po by LC-MS/MS analysis; parameters: dose 5 mg/kg, route oral; settings: plasma

Work on `O=C(c1ccc(Oc2nccnc2N2CCC(O)CC2)cc1)c1nc2ccccc2[nH]1` yielded a Vd [1] of 1.28 L/kg, an AUC [2] of 11.7 µM·h and a bioavailability [3] of 52%. For the same compound, the AUC [4] was 4.5 µM·h.
Compound `CC(=O)N1CCN(c2nccnc2Oc2ccc(C(=O)c3nc4ccccc4[nH]3)cc2)CC1` has a bioavailability [5] of 56%, a Vd [1] of 0.165 L/kg and an AUC [4] of 62.1 µM·h. For the same compound, the AUC [6] was 79.2 µM·h.
